Data published in ChEMBL document CHEMBL3352176, “Synthesis and evaluation of novel dapsone-thalidomide hybrids for the treatment of type 2 leprosy reactions” (Bioorg Med Chem Lett, 2014).

Key:
[1] = test system: L929; experiment: Antiinflammatory activity against mouse L929 cells assessed as inhibition of LPS-induced TNFalpha production at 125 uM after 48 hrs; assay type: functional; details: L929, 48 h
Outline: (§1)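 Mouse L929 fibroblasts were stimulated with lipopolysaccharide and exposed to compounds at 15.62 µM and 125 µM. TNFα was quantified in culture supernatants in pg/mL and expressed as percent decrease versus stimulated cells. Thalidomide served as the reference control.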

[2] = Cytotoxicity against mouse L929 cells assessed as cell viability up to 150 uM; assay type: cell-based; details: read-out: Activity
[3] = test system: L929; experiment: Antiinflammatory activity against mouse L929 cells assessed as inhibition of LPS-induced TNFalpha production at 15.625 uM after 48 hrs; assay type: functional; details: L929, 48 h; outline: as §1
[4] = test system: L929; experiment: Antiinflammatory activity against mouse L929 cells assessed as inhibition of LPS-induced TNFalpha production after 48 hrs; assay type: functional, cell-based; outline: as §1
[5] = test system: Mus musculus; experiment: Antinociceptive effect in mouse assessed as inhibition of acetic acid-induced abdominal constriction at 100 uM/kg, po; assay type: functional, Abdomen
[6] = test system: Salmonella typhimurium; experiment: Genotoxicity in Salmonella typhimurium TA100 at 1.25 ug/plate assessed as number of revertants per plate in presence of S9 liver extract (reference value: 128.9 +/- 7.3 no unit); assay type: toxicity, organism-based, Liver S9 fraction; details: salmonella enterica subsp. enterica serovar typhimurium
[7] = test system: Salmonella typhimurium; experiment: Genotoxicity in Salmonella typhimurium TA102 at 3 ug/plate assessed as number of revertants per plate (reference value: 301 +/- 5.2 no unit); assay type: toxicity, organism-based; details: salmonella enterica subsp. enterica serovar typhimurium
[8] = test system: Mycobacterium leprae; experiment: Antimycobacterial activity against Mycobacterium leprae inoculated in mouse model assessed as mean number of bacilli at 200 mg/kg, po 5 days/week for 4 weeks (reference value: 3.56 x 10^6 cells); assay type: functional
[9] = test system: Salmonella typhimurium; experiment: Genotoxicity in Salmonella typhimurium TA102 assessed as mutagenic index at 32 umol/plate; assay type: toxicity, organism-based; details: salmonella enterica subsp. enterica serovar typhimurium
[10] = test system: Salmonella typhimurium; experiment: Genotoxicity in Salmonella typhimurium TA102 assessed as mutagenic index at 2 umol/plate; assay type: toxicity, organism-based; details: salmonella enterica subsp. enterica serovar typhimurium
[11] = test system: Salmonella typhimurium; experiment: Genotoxicity in Salmonella typhimurium TA100 assessed as mutagenic index at 16 umol/plate in presence of S9 liver extract; assay type: toxicity, organism-based, Liver S9 fraction; details: salmonella enterica subsp. enterica serovar typhimurium
[12] = test system: Salmonella typhimurium; experiment: Genotoxicity in Salmonella typhimurium TA100 assessed as mutagenic index at 8 umol/plate in presence of S9 liver extract; assay type: toxicity, organism-based, Liver S9 fraction; details: salmonella enterica subsp. enterica serovar typhimurium
[13] = test system: Salmonella typhimurium; experiment: Genotoxicity in Salmonella typhimurium TA102 assessed as mutagenic index at 8 umol/plate in presence of S9 liver extract; assay type: toxicity, organism-based, Liver S9 fraction; details: salmonella enterica subsp. enterica serovar typhimurium
[14] = test system: Salmonella typhimurium; experiment: Genotoxicity in Salmonella typhimurium TA102 assessed as mutagenic index at 4 umol/plate in presence of S9 liver extract; assay type: toxicity, organism-based, Liver S9 fraction; details: salmonella enterica subsp. enterica serovar typhimurium
[15] = test system: Salmonella typhimurium; experiment: Genotoxicity in Salmonella typhimurium TA100 assessed as mutagenic index at 2 umol/plate in presence of S9 liver extract; assay type: toxicity, organism-based, Liver S9 fraction; details: salmonella enterica subsp. enterica serovar typhimurium
[16] = test system: Salmonella typhimurium; experiment: Genotoxicity in Salmonella typhimurium TA100 assessed as mutagenic index at 8 umol/plate; assay type: toxicity, organism-based; details: salmonella enterica subsp. enterica serovar typhimurium
[17] = test system: Salmonella typhimurium; experiment: Genotoxicity in Salmonella typhimurium TA100 assessed as mutagenic index at 16 umol/plate; assay type: toxicity, organism-based; details: salmonella enterica subsp. enterica serovar typhimurium
[18] = test system: Salmonella typhimurium; experiment: Genotoxicity in Salmonella typhimurium TA102 assessed as mutagenic index at 16 umol/plate in presence of S9 liver extract; assay type: toxicity, organism-based, Liver S9 fraction; details: salmonella enterica subsp. enterica serovar typhimurium
[19] = test system: Salmonella typhimurium; experiment: Genotoxicity in Salmonella typhimurium TA102 assessed as mutagenic index at 8 umol/plate; assay type: toxicity, organism-based; details: salmonella enterica subsp. enterica serovar typhimurium
[20] = test system: Salmonella typhimurium; experiment: Genotoxicity in Salmonella typhimurium TA100 assessed as mutagenic index at 2 umol/plate; assay type: toxicity, organism-based; details: salmonella enterica subsp. enterica serovar typhimurium
[21] = test system: Salmonella typhimurium; experiment: Genotoxicity in Salmonella typhimurium TA102 assessed as mutagenic index at 32 umol/plate in presence of S9 liver extract; assay type: toxicity, organism-based, Liver S9 fraction; details: salmonella enterica subsp. enterica serovar typhimurium
[22] = test system: Salmonella typhimurium; experiment: Genotoxicity in Salmonella typhimurium TA100 assessed as mutagenic index at 32 umol/plate; assay type: toxicity, organism-based; details: salmonella enterica subsp. enterica serovar typhimurium
[23] = test system: Salmonella typhimurium; experiment: Genotoxicity in Salmonella typhimurium TA102 assessed as mutagenic index at 4 umol/plate; assay type: toxicity, organism-based; details: salmonella enterica subsp. enterica serovar typhimurium
[24] = test system: Salmonella typhimurium; experiment: Genotoxicity in Salmonella typhimurium TA102 assessed as mutagenic index at 2 umol/plate in presence of S9 liver extract; assay type: toxicity, organism-based, Liver S9 fraction; details: salmonella enterica subsp. enterica serovar typhimurium
[25] = test system: Salmonella typhimurium; experiment: Genotoxicity in Salmonella typhimurium TA100 assessed as mutagenic index at 4 umol/plate in presence of S9 liver extract; assay type: toxicity, organism-based, Liver S9 fraction; details: salmonella enterica subsp. enterica serovar typhimurium
[26] = test system: Salmonella typhimurium; experiment: Genotoxicity in Salmonella typhimurium TA102 assessed as mutagenic index at 16 umol/plate; assay type: toxicity, organism-based; details: salmonella enterica subsp. enterica serovar typhimurium
[27] = test system: Salmonella typhimurium; experiment: Genotoxicity in Salmonella typhimurium TA100 assessed as mutagenic index at 4 umol/plate; assay type: toxicity, organism-based; details: salmonella enterica subsp. enterica serovar typhimurium
[28] = test system: Salmonella typhimurium; experiment: Genotoxicity in Salmonella typhimurium TA100 assessed as mutagenic index at 32 umol/plate in presence of S9 liver extract; assay type: toxicity, organism-based, Liver S9 fraction; details: salmonella enterica subsp. enterica serovar typhimurium

Nc1ccc(NS(=O)(=O)c2ccc(N3C(=O)c4ccccc4C3=O)cc2)cc1
inhibition at 125 µM [1]: 40.6%
viability [2]: > 90%
inhibition at 15.625 µM [3]: 28.8%
inhibition [4]: Dose-dependent effect
inhibition (INH) [5]: 35.2%

Nc1ccc2cc3ccccc3cc2c1 [2-AMINOANTHRACENE]
Activity [6]: 2540

COc1cccc2c1C(=O)c1c(O)c3c(c(O)c1C2=O)C[C@@](O)(C(C)=O)C[C@@H]3O[C@H]1C[C@H](N)[C@H](O)[C@H](C)O1 [DAUNORUBICIN]
Activity [7]: 902

N=C(N)NS(=O)(=O)c1ccc(N2C(=O)c3ccccc3C2=O)cc1
inhibition at 125 µM [1]: 7.24%
viability [2]: > 90%
inhibition at 15.625 µM [3]: 0%
inhibition [4]: Dose-dependent effect
inhibition (INH) [5]: 29.63%

O=C1CCC(N2C(=O)c3ccccc3C2=O)C(=O)N1 (stereo not drawn) [THALIDOMIDE]
inhibition at 125 µM [1]: 42.8%
inhibition at 15.625 µM [3]: 35.4%
Activity [8]: 4600000
inhibition (INH) [5]: 42.2%

O=C1c2ccccc2C(=O)N1c1ccc(S(=O)(=O)Nc2ccccn2)cc1
inhibition at 125 µM [1]: 66.6%
viability [2]: > 90%
inhibition at 15.625 µM [3]: 26.5%
inhibition [4]: Dose-dependent effect
inhibition (INH) [5]: 49.8%

COc1cnc(NS(=O)(=O)c2ccc(N3C(=O)c4ccccc4C3=O)cc2)nc1
inhibition at 125 µM [1]: 80.8%
viability [2]: > 90%
inhibition at 15.625 µM [3]: 73.5%
inhibition [4]: Dose-dependent effect
inhibition (INH) [5]: 27.57%

Cc1cc(C)nc(NS(=O)(=O)c2ccc(N3C(=O)c4ccccc4C3=O)cc2)n1
inhibition at 125 µM [1]: 81.3%
viability [2]: > 90%
inhibition at 15.625 µM [3]: 53.9%
inhibition [4]: Dose-dependent effect
inhibition (INH) [5]: 27.37%

NS(=O)(=O)c1ccc(N2C(=O)c3ccccc3C2=O)cc1
inhibition at 125 µM [1]: 70.7%
viability [2]: > 90%
inhibition at 15.625 µM [3]: 53%
inhibition [4]: Dose-dependent effect
inhibition (INH) [5]: 26.75%

O=C1c2ccccc2C(=O)N1c1ccc(S(=O)(=O)Nc2ncccn2)cc1
inhibition at 125 µM [1]: 79.3%
viability [2]: > 90%
inhibition at 15.625 µM [3]: 33.7%
inhibition [4]: Dose-dependent effect
inhibition (INH) [5]: 39.1%

Cc1ccnc(NS(=O)(=O)c2ccc(N3C(=O)c4ccccc4C3=O)cc2)n1
Activity [9]: 1.4
inhibition at 125 µM [1]: 87.8%
Activity [10]: 1.08
Activity [11]: 1.64
viability [2]: > 90%
Activity [12]: 1.33
Activity [13]: 1.24
Activity [14]: 1.17
Activity [15]: 1.08
Activity [16]: 1.33
inhibition at 15.625 µM [3]: 86.3%
Activity [17]: 1.61
Activity [18]: 1.31
Activity [19]: 1.26
Activity [20]: 1.07
Activity [21]: 1.38
Activity [22]: 1.59
Activity [23]: 1.22
Activity [24]: 1.07
Activity [8]: 2500000
inhibition [4]: Dose-dependent effect
Activity [25]: 1.21
Activity [26]: 1.36
inhibition (INH) [5]: 34.15%
Activity [27]: 1.19
Activity [28]: 1.59

Cc1c(N(C)CS(=O)(=O)O)c(=O)n(-c2ccccc2)n1C [METAMIZOLE]
inhibition (INH) [5]: 33.5%

Cc1cc(NS(=O)(=O)c2ccc(N3C(=O)c4ccccc4C3=O)cc2)no1
inhibition at 125 µM [1]: 34.1%
viability [2]: > 90%
inhibition at 15.625 µM [3]: 16.2%
inhibition [4]: Dose-dependent effect
inhibition (INH) [5]: 17.9%
